For orientation: solubility means how much of the substance goes into solution per volume. Lower therefore signals little dissolved substance.

In brackets after ≈: the same amount, converted by molar mass. Activity calls are given as the source filed them. The calls are words filed in the database; no cut-off is given here.

In ChEMBL document CHEMBL2311265, “5'-Phosphate and 5'-phosphonate ester derivatives of (N)-methanocarba adenosine with in vivo cardioprotective activity” (J Med Chem, 2013) one finds Activity, solubility and Stability data, which are given here for 16 compounds.

Data set [1] relates to Mus musculus. Description: Cardioprotective activity in BL6 mouse LAD ligation ischemic heart failure model assessed as fractional shortening at 10 uM, sc administered as infusion at 24 hrs post LAD ligation for 28 days by echocardiography (reference value: 17.33 +/- 1.36%). Type of data set: functional.
For data set [2], the system named is Mus musculus. Description: Cardioprotective activity in BL6 mouse LAD ligation ischemic heart failure model assessed as change in infarct size at 10 uM, sc administered as infusion at 24 hrs post-LAD ligation for 1 month relative to control. Type of data set: functional, organism-based. The gist of the method:
(§1)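 Permanent LAD ligation in 12-week-old WT BL6 mice under intraperitoneal ketamine (100 mg/kg) and xylazine (10 mg/kg). Starting within 24 h, agents in PBS pH 7.4 at 10 µM were infused by mini-osmotic pump at 6 µL per d for 28 d. Controls were vehicle-infused WT mice and cardiac P2X4R-overexpressing transgenic mice. Infarct size was taken after heart-function measurement, from formalin-fixed, paraffin 4-µm Masson's trichrome sections, as infarct length over endocardial plus epicardial circumference. One-way ANOVA with Newman-Keuls test.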

The test system of data set [3] is Mus musculus. Description: Ex-vivo cardioprotective activity in BL6 mouse LAD ligation ischemic heart failure model assessed as change in infarct size at 10 uM, sc administered as infusion at 24 hrs post LAD ligation for 28 days relative to control. Type of data set: functional, organism-based. In outline: as §1
Data set [4] is described as follows: Aqueous solubility of the compound after 1 hr. Type of data set: physicochemical. Conditions: buffer. In outline:
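Excess solid stirred in water, supernatant removed and lyophilized; solubility calculated from the mass of solid recovered.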

Data set [5] concerns Mus musculus. Description: Ex-vivo cardioprotective activity in BL6 mouse LAD ligation ischemic heart failure model assessed as left ventricular rate of pressure change in isolated heart at 10 uM, sc administered as infusion at 24 hrs post LAD ligation for 28 days (reference value: 6156 +/- 356 mmHg/s). Type of data set: functional. The gist of the method: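 LAD-ligated BL6 mice were infused via mini-osmotic pump with 10 µM in PBS pH 7.4 at 6 µL per day for 28 days. Isolated working hearts then ejected buffered perfusate against a constant 56 mmHg hydrostatic afterload, and LV +dP/dt was recorded. Mean ± SEM against vehicle-infused controls; one-way ANOVA with Newman-Keuls.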

Data set [6] is filed under the species Mus musculus. Description: Agonist activity at P2XR receptor in wild type BL6 mouse cardiac ventricular myocytes assessed as increase in contraction shortening. In outline:
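Adult wild-type murine cardiac ventricular myocytes; contraction shortening recorded at basal control, during drug exposure and after washout. Data are mean ± standard error (13 or 8 myocytes per agent).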

Data set [7] relates to Mus musculus. Description: Cardioprotective activity in mouse overexpressing clasequestrin assessed as increase in fractional shortening at 3.3 uM, sc administered as infusion for 2 weeks relative to control. Type of data set: functional, organism-based.
Data set [8] concerns Mus musculus. Description: Cardioprotective activity in mouse overexpressing clasequestrin assessed as increase in fractional shortening at 10 uM, sc administered as infusion for 2 weeks relative to control. Type of data set: functional, organism-based.
For data set [9], the system named is Mus musculus. Description: Cardioprotective activity in mouse overexpressing clasequestrin assessed as LV posterior wall thickness at 10 uM, sc administered as infusion for 2 weeks (reference value: 0.45 +/- 0.007 mm). Type of data set: functional.
The subject of data set [10] is Mus musculus. Description: Cardioprotective activity in mouse overexpressing clasequestrin assessed as LV septal wall thickness at 10 uM, sc administered as infusion for 2 weeks (reference value: 0.45 +/- 0.007 mm). Type of data set: functional.
Data set [11] has as its system Mus musculus. Description: Cardioprotective activity in mouse overexpressing clasequestrin assessed as prevention of LV wall thinning at 10 uM, sc administered as infusion for 2 weeks. Type of data set: functional, organism-based. The gist of the method: (§2)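 CSQ-overexpressing mice with heart failure, 2-week infusion (n=5). Outcome is LV septal and posterior wall thickness versus normal-saline-infused CSQ mice. Values are mean ± standard error.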

Data set [12] deals with Mus musculus. Description: Cardioprotective activity in mouse overexpressing clasequestrin assessed as increase in LV posterior wall thickness during systole at 10 uM, sc administered as infusion for 2 weeks relative to control. Type of data set: functional, organism-based. The gist of the method: as §2
Another data set relates to Plasma. Description: Metabolic stability of the compound in rat plasma at 1.09 mM by HPLC analysis. Type of data set: ADME, cell-free. The note with it: 1090 µM. In outline: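 Incubation with rat plasma at 37°C for 24 h, and checked for hydrolysis.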
Data set [13] relates to Mus musculus. Description: Cardioprotective activity in mouse overexpressing clasequestrin assessed as increase in LV septal wall thickness during systole at 10 uM, sc administered as infusion for 2 weeks relative to control. Type of data set: functional, organism-based. In outline:
as §2

For the next data set, the system named is Liver microsomes. Description: Metabolic stability of the compound in rat liver microsomes by HPLC analysis. Type of data set: ADME, Microsome. In outline:
(§3)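 Incubation with mouse or rat liver microsomes at 37°C for 24 h, and checked for hydrolysis.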
On the technique in general: Liver microsomes are a subcellular fraction often used to study metabolism.

Data set [14] deals with Mus musculus. Description: Cardioprotective activity in mouse overexpressing clasequestrin assessed as increase in LV posterior wall thickness during diastole at 10 uM, sc administered as infusion for 2 weeks relative to control. Type of data set: functional, organism-based. In outline: as §2
Data set [15] can be described thus: Chemical stability of the compound in aqueous medium at pH 11 at 50 degC after 24 hrs by HPLC analysis. The note with it: buffer, pH 11, 24 h. Type of data set: physicochemical. The gist of the method:
(§4)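 Incubation for 24 h in aqueous medium at pH 1 or pH 11, 50°C, and checked for hydrolysis.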

A further data set has as its system Liver. Description: Metabolic stability of the compound in mouse liver microsomes by HPLC analysis. Type of data set: ADME, Microsome. In outline: as §3
Data set [16] is described as follows: Chemical stability of the compound in aqueous medium at pH 1 at 50 degC after 24 hrs by HPLC analysis. Type of data set: physicochemical. Conditions: buffer, pH 1, 24 h. In outline:
as §4

Turning to `CCOP(=O)(OCC)SC[C@@]12C[C@@H]1[C@@H](n1cnc3c(N)nc(Cl)nc31)[C@H](O)[C@@H]2O`, the Activity with Mus musculus [1] amounted to 24.31%. For the same compound, in the data set on Mus musculus [2], the outcome was inactive.

For `CCOP(=O)(C[C@@]12C[C@@H]1[C@@H](n1cnc3c(N)nc(Cl)nc31)[C@H](O)[C@@H]2O)OCC`, the result in the data set on Mus musculus [3] and in the data set on Mus musculus [2] was inactive. Besides, the solubility in data set [4] is on record as 60 mM (≈ 25.9 mg/mL). Moreover, in the data set with Mus musculus [5], the Activity is 5946 mmHg/s.

With `Nc1nc(Cl)nc2c1ncn2[C@H]1[C@H](O)[C@H](O)[C@]2(CCP(=O)(O)O)C[C@H]12`, the result in the data set listed under Mus musculus [6], in the data set on Mus musculus [7] and with Mus musculus [8] was Active.

For the compound `CCOP(=O)(C[C@@]12C[C@@H]1[C@@H](n1cnc3c(N)nc(I)nc31)[C@H](O)[C@@H]2O)OCC`, the Activity in the data set on Mus musculus [1] came out at 23.05%. In addition, in the data set on Mus musculus [2], the result was inactive.

Take `Nc1nc(Cl)nc2c1ncn2[C@H]1[C@H](O)[C@H](O)[C@]2(CSP(=O)(O)O)C[C@H]12`: the Activity in the data set on Mus musculus [9] is 0.493 mm; in the data set on Mus musculus [10] it was 0.492 mm; in the data set on Mus musculus [5], 6553 mmHg/s. Also, the result with Mus musculus [3] and in the data set with Mus musculus [2] was inactive.

Turning to `CC(C)(C)OP(=O)(OC[C@@]12C[C@@H]1[C@@H](n1cnc3c(N)nc(Cl)nc31)[C@H](O)[C@@H]2O)OC(C)(C)C`, the Activity in the data set with Mus musculus [1] is 24.07%; in the data set with Mus musculus [5], 6681 mmHg/s. The outcome in the data set with Mus musculus [3] and with Mus musculus [2] was inactive.

For `CCOP(=O)(OCC)OC[C@@]12C[C@@H]1[C@@H](n1cnc3c(N)nc(Cl)nc31)[C@H](O)[C@@H]2O`, the Activity with Mus musculus [1] came to 24.71%; with Mus musculus [5], 6711 mmHg/s. Further, the result with Mus musculus [3], in the data set on Mus musculus [2] and in the data set with Mus musculus [2] (tested as the 2H-labelled form) was inactive.

Consider `[2H]C([2H])(OP(=O)(OCC)OCC)[C@@]12C[C@@H]1[C@@H](n1cnc3c(N)nc(Cl)nc31)[C@H](O)[C@@H]2O`, for which, in the data set with Mus musculus [1], the Activity was found to be 21.48%.

For `CC(C)OP(=O)(OC[C@@]12C[C@@H]1[C@@H](n1cnc3c(N)nc(Cl)nc31)[C@H](O)[C@@H]2O)OC(C)C`, the Activity in the data set with Mus musculus [1] is 25.77%. Further, the outcome in the data set on Mus musculus [2] was inactive.

As for `Nc1nc(I)nc2c1ncn2[C@H]1[C@H](O)[C@H](O)[C@]2(CP(=O)(O)O)C[C@H]12`, the outcome in the data set on Mus musculus [3], in the data set on Mus musculus [2], in the data set on Mus musculus [8] and with Mus musculus [11] was inactive. Besides, the Activity in the data set with Mus musculus [5] came to 6581 mmHg/s.

`CC(C)OP(=O)(CC[C@@]12C[C@@H]1[C@@H](n1cnc3c(N)nc(Cl)nc31)[C@H](O)[C@@H]2O)OC(C)C`: the result in the data set with Mus musculus [12], in the data set with Mus musculus [13] and in the data set on Mus musculus [14] was Active. For the same compound, the Stability entry (with Plasma; with Liver microsomes; in data set [15]; with Liver; in data set [16]) was “Stable” each time. In data set [4], this compound had a solubility of 7.25 mM (≈ 3.44 mg/mL).

For the compound `CCOP(=S)(OCC)OC[C@@]12C[C@@H]1[C@@H](n1cnc3c(N)nc(Cl)nc31)[C@H](O)[C@@H]2O`, the outcome in the data set with Mus musculus [2] was inactive.

Regarding `Nc1nc(Cl)nc2c1ncn2[C@@H]1C2CC2(COP(=O)(O)O)[C@@H](O)[C@H]1O` (single isomer, unassigned), the Activity in the data set with Mus musculus [1] is on record as 22.14%; in the data set on Mus musculus [5] it was 6508 mmHg/s. Besides, the result in the data set listed under Mus musculus [6] was Active. Moreover, the result in the data set with Mus musculus [3] and in the data set with Mus musculus [2] was inactive.

Take `Nc1nc(Cl)nc2c1ncn2[C@H]1[C@H](O)[C@H](O)[C@]2(COP(=O)(O)O)C[C@H]12`: the outcome in the data set with Mus musculus [2] (tested as the 2H-labelled form) was inactive.

On to `[2H]C([2H])(OP(=O)(O)O)[C@@]12C[C@@H]1[C@@H](n1cnc3c(N)nc(Cl)nc31)[C@H](O)[C@@H]2O`, for which, in the data set on Mus musculus [1], the Activity amounted to 23.06%.

In the case of `CCOP(=S)(OCC)SC[C@@]12C[C@@H]1[C@@H](n1cnc3c(N)nc(Cl)nc31)[C@H](O)[C@@H]2O`, the Activity with Mus musculus [1] came to 24.76%. In the data set with Mus musculus [2], the outcome was inactive.
